# Screens (PubChem)
# This is a sample that favours compounds with a hit; in the whole collection about 0.98% have one here.
# S1P3 antag-1 = S1P3 (human) receptor antagonism | Q99500 | inhibition, % at 4.98 µM | 170,000 compounds, 0.27% hits | AID 485 | CHO S1P3 NFAT-BLA reporter, FRET fluorescence, antagonist mode;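 active = inhibition above the plate cutoff, the mean inhibition of test wells on that plate plus 3 SD, cut at about 28% in these data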;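 note: cells challenged with S1P at its EC80 of 0.8 µM; blue over green emission ratio from cleaved BLA substrate after 4 h stimulation; 0% = S1P-stimulated wells and 100% = unstimulated DMSO-only wells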
# Target sequence (Q99500 whole entry, looked up): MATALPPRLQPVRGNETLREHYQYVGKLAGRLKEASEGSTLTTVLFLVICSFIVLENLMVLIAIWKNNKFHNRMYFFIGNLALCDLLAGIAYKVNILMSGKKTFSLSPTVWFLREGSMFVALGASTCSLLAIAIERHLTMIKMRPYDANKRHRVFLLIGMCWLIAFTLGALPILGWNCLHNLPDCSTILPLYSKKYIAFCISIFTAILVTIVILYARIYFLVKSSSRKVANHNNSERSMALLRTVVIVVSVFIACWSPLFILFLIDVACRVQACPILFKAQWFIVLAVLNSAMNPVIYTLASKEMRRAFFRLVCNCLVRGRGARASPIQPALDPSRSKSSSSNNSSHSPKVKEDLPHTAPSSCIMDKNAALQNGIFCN
# Yeast growth inh = yeast BB579 growth reduction in restrictive medium; S. cerevisiae BB579 growth, OD615, 48 h; inhibition, % at 10 µM; 140,000 compounds, 0.51% hits; AID 804;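 active = inhibition above a set limit, 3 SD over the mean compound inhibition, cut at about 44% in these data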
#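 test system = yeast BB579 (DeaD) | buffer or medium = restrictive CSMM-D medium | doses = single compound dose of 10 µM, 0.25% DMSO final | times = 4 h preincubation and 48 h exposure at 30 °C | technique = culture absorbance at 615 nm | benchmarks = amphotericin B 10 µg/mL, positive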
# Yeast life ext = yeast lifespan extension | S. cerevisiae growth with nicotinamide, OD615; deaD strain in restrictive glucose medium | inhibition of the nicotinamide effect, % at 10 µM | 130,000 compounds, 0.68% hits | AID 775;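 active = inhibition above a set limit, placed 3 SD over the median of all compounds, cut at about 26% in these data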;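 note: 0% = nicotinamide-treated wells and 100% = cells grown without nicotinamide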
#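 Assay system: DeaD-strain S. cerevisiae. Medium: CSMM-D glucose medium, restrictive. Reagent: nicotinamide, 1.5 mM, co-present with compound. Compound: 10 µM single point, 0.25% DMSO. Schedule: culture preincubation 4 h, compound exposure 48 h, both 30 °C. Detection: absorbance at 615 nm.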
# S1P3 antag-2 = human S1P3 receptor antagonism, confirmation; shares compounds with S1P3 antag-1; CHO S1P3 NFAT-BLA reporter, FRET, antagonist mode; inhibition, % at 4.98 µM; 240 compounds, 30% hits; AID 1429;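 active = inhibition above the hit threshold that was computed for the earlier primary screen, cut at about 30% in these data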;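 note: 0% = S1P-stimulated wells and 100% = unstimulated DMSO-only wells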
# * hit, by the source's call; nt = no result shown.
SMILES,S1P3 antag-1,Yeast growth inh,Yeast life ext,others
CCOc1cc(S(=O)(=O)NCc2ccncc2)ccc1Cl,29*,nt,nt,S1P3 antag-2=20
O=C(N/N=C/c1ccc(O)cc1)Nc1cccc2nsnc12,31*,nt,nt,S1P3 antag-2=4
CN1CCN(/N=C/c2ccc(-c3ccc([N+](=O)[O-])cc3Cl)o2)CC1,54*,nt,nt,S1P3 antag-2=20
CCc1nc(SCC(=O)Nc2cc(C)on2)n[nH]1,-1,-1,-7,
CCC(C)(NC(=O)c1cccc(N2C(=O)CSC2c2ccccc2)c1)C(=O)Nc1ccccc1C (stereo unspecified),nt,-27,-10,
Cc1ccc(/C=N/Nc2ccc(C(=O)O)cc2)s1,42*,nt,nt,S1P3 antag-2=-3
CCOC(=O)N=Nc1c2ccccc2c2nc3no[nH]c3nc12,31*,nt,nt,S1P3 antag-2=109*
Cn1cccc1C(=O)NC(=O)COC(=O)CNS(=O)(=O)c1ccc(Br)cc1,nt,2,-3,
O=C(N/N=C/c1ccc(O)cc1)c1cc(C23CC4CC(CC(C4)C2)C3)[nH]n1,31*,nt,nt,S1P3 antag-2=35*
COc1ccc(C(CC(=O)c2ccc(C)cc2)Nc2ccc([N+](=O)[O-])cc2)cc1 (stereo unspecified),44*,-31,4,S1P3 antag-2=79*
N/C(Cc1ccc(Cl)cc1)=N\OC(=O)c1ccc2ccccc2c1,nt,-5,-4,
COc1ccc(NC(=S)NNC(=O)C2CC2c2ccc(C)cc2)cc1 (stereo unspecified),33*,-7,-4,S1P3 antag-2=-16
Brc1ccc(-c2csc(N3CCC(c4ccccc4)C3)n2)cc1 (stereo unspecified),nt,-52,0,
CC(NC(=O)COC(=O)[C@@H]1CCCN1S(=O)(=O)c1ccccc1F)C12CC3CC(CC(C3)C1)C2 (stereo partly specified),-1,-12,1,
Cc1ccc2c(CC(=O)OC3CCOC3=O)coc2c1 (stereo unspecified),-25,-29,-19,
CCCc1nc2ccccc2c(C(=O)OCC(=O)NCc2ccc3c(c2)OCO3)c1CC,-1,0,-2,
COc1cccc(CNC(=O)CCCCCn2c(=S)[nH]c3ccc(N4CCOCC4)cc3c2=O)c1,64*,-40,1,S1P3 antag-2=-13
COc1cccc(CNC(=O)CCCNS(=O)(=O)c2cccs2)c1,23,-36,-10,
Cc1ccccc1C(=O)Nc1nnc(-c2ccco2)o1,-37,nt,nt,
CSc1ccccc1C(=O)NCCOc1cccc(C)c1,39*,nt,nt,S1P3 antag-2=-5
CC(C1CC1)N(Cc1ccccc1)C(=S)Nc1ccccc1 (stereo unspecified),-17,nt,nt,
Cc1cc2sc3ccccc3c(=O)c2c(C)c1O,-4,nt,nt,
CCCOCc1ccc(O)c2ncccc12,-1,nt,nt,
O=c1cc(O)c2c(=O)n(-c3ccccc3)c3ccccc3c2o1,-6,-3,24,
Cc1cc(C)cc(NC(=O)c2ccc(Cn3nc(C)c(Cl)c3C)o2)c1,nt,-11,nt,
SMILES,S1P3 antag-1,Yeast growth inh,Yeast life ext,others
OC(CNCc1ccccc1)(c1ccc(F)cc1)c1ccc(F)cc1,nt,-72,4,
O=C(NCCCN1CCOCC1)C1Cc2c(ccc3ccccc23)O1 (stereo unspecified),-2,nt,nt,
O=C1NC2(CCCCC2)C(=O)N1/N=C/c1ccc(O)cc1O,nt,-4,-11,
O=C(O)C1=C[C@H](c2csc3ccccc23)C[C@H](OCCCCO)O1,-13,nt,nt,
CCC(CC)=NNc1cccc([N+](=O)[O-])c1,1,-13,-3,
CC(=O)CCC(=O)OCC(=O)Nc1ccc(SC(F)F)cc1,43*,nt,nt,S1P3 antag-2=-10
Cc1nc2ccc(NC(=O)c3cc(S(=O)(=O)N(C)c4ccccc4)ccc3Cl)cc2s1,30*,-26,6,S1P3 antag-2=10
CCOC(=O)C1(CCCc2ccccc2)CCN(C2CCSCC2)CC1,12,nt,nt,
CCn1c(O)c(C2=c3ccccc3=NC2=O)c2cc(Br)ccc21,-17,nt,nt,
COCCn1c(C)cc(C(=O)COC(=O)c2ccc[nH]c2=O)c1C,-14,-14,5,
Cc1ccc(C(C2=C(O)CC(C)(C)CC2=O)C2C(=O)CC(C)(C)CC2=O)s1 (stereo unspecified),nt,12,25,
Brc1ccc(/C=N/Nc2ncnc3c2cnn3Cc2ccccc2)cc1,nt,-22,-17,
COc1ccc(OCC(O)Cn2cnc(-c3ccc(Br)cc3)c2)cc1 (stereo unspecified),nt,-25,nt,
c1ccc(SCCOCCn2cncn2)cc1,17,-3,-1,
CN1CCc2c(n(CC(O)CN3CCN(CCO)CC3)c3ccccc23)C1=O (stereo unspecified),41*,nt,nt,S1P3 antag-2=-9
COc1ccc(CS(=O)(=O)c2nc(C)cc(C)c2S(C)(=O)=O)cc1,-14,nt,nt,
O=C(COC(=O)c1ccccc1Br)NCc1ccccc1,0,-2,-5,
Cc1ccc2c(c1)c(Sc1ccccc1)c(CC(=O)O)n2C,2,-48,27*,
Nc1c(C(=O)NCCC2=CCCCC2)sc2ccc(S(=O)(=O)N3CCCCC3)cc12,5,-38,11,
CC1=[N+](C)c2c(ccc3cccnc23)C1(C)C,29*,nt,nt,S1P3 antag-2=15
CCCn1c(SCC(=O)Nc2ccc(C(=O)Nc3ccccc3OC)cc2)n[nH]c1=O,10,nt,nt,
Cc1ccc(C)c(S(=O)(=O)N/N=C/c2ccc(N3CCOCC3)cc2)c1,30*,nt,nt,S1P3 antag-2=-9
Cn1c(CSc2ncn[nH]2)nc2ccccc21,nt,-36,-3,
CN1CC=C2C(C#N)=C(N)C(C#N)(C#N)[C@H](c3cccc(Cl)c3)C2C1 (stereo partly specified),nt,-17,-9,
CCN(CC)c1ccc2cc(-c3nc(-c4ccc(OC)cc4)cs3)c(=O)oc2c1,42*,-17,1,S1P3 antag-2=97*
SMILES,S1P3 antag-1,Yeast growth inh,Yeast life ext,others
Cc1ccc(NC(=O)C2(c3ccc([N+](=O)[O-])cc3)CCCC2)cc1,48*,6,10,S1P3 antag-2=50*
Fc1ccc(-c2n[nH]c(=S)c3ccccc23)cc1,65*,nt,nt,S1P3 antag-2=-14
CC1CCc2ccccc2N1C(N)=Nc1ccccc1 (stereo unspecified),-13,nt,nt,
CC(C)(C)c1nc2scc(-c3ccc(Br)cc3)c2c(=O)o1,29*,nt,nt,S1P3 antag-2=-7
Cc1nc(C(C)NC(=O)CCc2nnc(-c3ccsc3)o2)cs1 (stereo unspecified),38*,nt,nt,S1P3 antag-2=-8
Cc1cc(N2C(=O)CC(Cc3ccc(Cl)cc3)C2=O)no1 (stereo unspecified),nt,-29,-3,
CC(C)C1NC2(C(=O)c3ccccc3C2=O)C2C(=O)N(c3ccc(F)cc3)C(=O)C12 (stereo unspecified),nt,-21,-6,
CS/C(=N\S(=O)(=O)c1cccs1)Nc1ccc(Cl)cc1,6,-35,6,
N#C/C(=C\c1cn(CC(=O)N2CCCCC2)c2ccccc12)C(=O)NCc1ccc2c(c1)OCO2,1,-20,0,
O=S(=O)(Nc1nc2ccccc2nc1Cl)c1ccc(F)cc1,-2,nt,nt,
Oc1ccc(CN2CCCCC2)c2cccnc12,nt,45*,nt,
COc1ccc(C(=O)NC(=S)SCC(=O)O)cc1,2,nt,nt,
CC(C)C(=O)NC(=S)Nc1ccc(S(=O)(=O)Nc2nccs2)cc1,28*,nt,nt,S1P3 antag-2=-20
Cc1cc(C)c(NC(=O)COC(=O)c2cccc3c2C(=O)c2ccccc2C3=O)c(C)c1,-1,-39,18,
CCOC(=O)N1CCN(C(=O)C(CC)n2nc(C)c3sc4ccccc4c3c2=O)CC1 (stereo unspecified),9,-26,3,
c1cncc(CSc2nnc(-c3cccnc3)n2Cc2ccco2)c1,-27,-42,-9,
CC(C)(C)c1ccc(C(=O)Nc2cccc3c(=O)[nH][nH]c(=O)c23)cc1,38*,-12,-5,S1P3 antag-2=6
